According to ChEMBL document CHEMBL3425469, “Discovery of imidazo[2,1-b]thiazole HCV NS4B inhibitors exhibiting synergistic effect with other direct-acting antiviral agents” (J Med Chem, 2015):

Experiments:
[1] = test system: Hepatitis C virus; experiment: Antiviral activity against Hepatitis C virus genotype 1b Con 1 infected in human HuH7 cells at 5 nM after 72 hrs by luciferase assay in presence of 0.08 nM daclatasvir; format: functional, Hepacivirus hominis, Huh-7
Summary of the method: (§1)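 Huh-7 cells stably carrying a GT1b Con1 bicistronic luciferase replicon, seeded at 8000 cells/well. The test compound and the partner DAA are dosed orthogonally at various concentrations, final 0.5% DMSO, then incubated 72 h at 37°C. Bright-Glo luciferase read-out gives replicon inhibition as % of untreated control. Cytotoxicity is checked in parallel by CellTiter-Fluor. CI and DRI are derived by the Chou–Talalay median-effect method.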

[2] = test system: Hepatitis C virus; experiment: Antiviral activity against Hepatitis C virus genotype 1b Con 1 infected in human HuH7 cells at 5 nM after 72 hrs by luciferase assay in presence of 3 nM simeprevir; format: functional, Hepacivirus hominis, Huh-7; summary of the method: as §1
[3] = test system: Hepatitis C virus; experiment: Antiviral activity against Hepatitis C virus genotype 1b Con 1 infected in human HuH7 cells at 80 nM after 72 hrs by luciferase assay in presence of 60 nM sofobuvir; format: functional, Hepacivirus hominis, Huh-7; summary of the method: as §1
[4] = test system: Hepatitis C virus; experiment: Antiviral activity against Hepatitis C virus genotype 1b Con 1 infected in human HuH7 cells at 40 nM after 72 hrs by luciferase assay in presence of 15 uM clemizole; format: functional, Hepacivirus hominis, Huh-7; summary of the method: as §1
[5] = test system: Hepatitis C virus; experiment: Antiviral activity against Hepatitis C virus genotype 1b Con 1 infected in human HuH7 cells at 40 nM after 72 hrs by luciferase assay in presence of 0.08 nM daclatasvir; format: functional, Hepacivirus hominis, Huh-7; summary of the method: as §1
[6] = test system: Hepatitis C virus; experiment: Antiviral activity against Hepatitis C virus genotype 1b Con 1 infected in human HuH7 cells at 10 nM after 72 hrs by luciferase assay in presence of 0.08 nM daclatasvir; format: functional, Hepacivirus hominis, Huh-7
Summary of the method: (§2)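 Stable Con1 GT1b bicistronic luciferase replicon in Huh-7 cells, 8000 cells/well. Test compound and a marketed DAA or clemizole added alone or together at varied concentrations, 0.5% DMSO final. 72 h at 37°C, then luciferase read with Bright-Glo. Inhibition expressed as % of untreated control, with cytotoxicity run in parallel. CI and DRI derived by the Chou–Talalay median-effect method.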

[7] = test system: Hepatitis C virus; experiment: Antiviral activity against Hepatitis C virus genotype 1b Con 1 infected in human HuH7 cells at 160 nM after 72 hrs by luciferase assay in presence of 7.5 uM clemizole; format: functional, Hepacivirus hominis, Huh-7; summary of the method: as §2
[8] = test system: Hepatitis C virus; experiment: Antiviral activity against Hepatitis C virus genotype 1b Con 1 infected in human HuH7 cells at 10 nM after 72 hrs by luciferase assay in presence of 240 nM sofobuvir; format: functional, Hepacivirus hominis, Huh-7; summary of the method: as §2
[9] = test system: Hepatitis C virus; experiment: Antiviral activity against Hepatitis C virus genotype 1b Con 1 infected in human HuH7 cells at 20 nM after 72 hrs by luciferase assay in presence of 0.04 nM daclatasvir; format: functional, Hepacivirus hominis, Huh-7; summary of the method: as §2
[10] = test system: Hepatitis C virus; experiment: Antiviral activity against Hepatitis C virus genotype 1b Con 1 infected in human HuH7 cells at 40 nM after 72 hrs by luciferase assay in presence of 12.5 uM clemizole; format: functional, Hepacivirus hominis, Huh-7; summary of the method: as §1
[11] = test system: Hepatitis C virus; experiment: Antiviral activity against Hepatitis C virus genotype 1b harboring S282T NS5B (active site) mutation transfected in human HuH7 cells after 72 hrs by luciferase assay; format: functional, cell-based, Hepacivirus hominis; settings: Huh-7, 72 h
Summary of the method: (§3)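 Huh-7 cells were transiently electroporated with genotype 1b replicon RNA carrying the specified mutation and plated at 10000 cells/well. Compounds were added at 0.5% DMSO final for 72 h at 37°C. Read-out was Bright-Glo luciferase. EC50 is the mean of two independent runs within 2-fold of each other. A reference drug EC50 was measured alongside each mutant replicon to validate it.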

[12] = test system: Hepatitis C virus; experiment: Antiviral activity against Hepatitis C virus genotype 1b Con 1 infected in human HuH7 cells at 160 nM after 72 hrs by luciferase assay in presence of 10 uM clemizole; format: functional, Hepacivirus hominis, Huh-7; summary of the method: as §2
[13] = test system: Hepatitis C virus; experiment: Antiviral activity against Hepatitis C virus genotype 1b Con 1 infected in human HuH7 cells at 10 nM after 72 hrs by luciferase assay in presence of 6 nM simeprevir; format: functional, Hepacivirus hominis, Huh-7; summary of the method: as §2
[14] = test system: Hepatitis C virus; experiment: Antiviral activity against Hepatitis C virus genotype 1b Con 1 infected in human HuH7 cells at 2.5 nM after 72 hrs by luciferase assay in presence of 0.04 nM daclatasvir; format: functional, Hepacivirus hominis, Huh-7; summary of the method: as §2
[15] = test system: Hepatitis C virus; experiment: Antiviral activity against Hepatitis C virus genotype 1b Con 1 infected in human HuH7 cells at 5 nM after 72 hrs by luciferase assay in presence of 30 nM sofobuvir; format: functional, Hepacivirus hominis, Huh-7; summary of the method: as §1
[16] = Cytotoxicity against human HuH7 cells assessed as cell proliferation by cell titer assay; format: cell-based, Huh-7
Summary of the method: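 Huh-7 cells carrying GT1b Con1 bicistronic replicon seeded at 8000 cells/well; compound added at 0.5% DMSO final, 37°C for 72 h. Proliferation read with CellTiter-Fluor reagent per manufacturer; CC50 fitted from concentration-response, average of at least two independent determinations.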

[17] = test system: Hepatitis C virus; experiment: Antiviral activity against Hepatitis C virus genotype 1b Con 1 infected in human HuH7 cells at 160 nM after 72 hrs by luciferase assay in presence of 0.08 nM daclatasvir; format: functional, Hepacivirus hominis, Huh-7; summary of the method: as §2
[18] = test system: Hepatitis C virus; experiment: Antiviral activity against Hepatitis C virus genotype 1b Con 1 infected in human HuH7 cells at 20 nM after 72 hrs by luciferase assay in presence of 120 nM sofobuvir; format: functional, Hepacivirus hominis, Huh-7; summary of the method: as §2
[19] = test system: Hepatitis C virus; experiment: Antiviral activity against Hepatitis C virus genotype 1b Con 1 infected in human HuH7 cells at 5 nM after 72 hrs by luciferase assay in presence of 0.02 nM daclatasvir; format: functional, Hepacivirus hominis, Huh-7; summary of the method: as §1
[20] = test system: Hepatitis C virus; experiment: Antiviral activity against Hepatitis C virus genotype 1b Con 1 infected in human HuH7 cells at 40 nM after 72 hrs by luciferase assay in presence of 0.16 nM daclatasvir; format: functional, Hepacivirus hominis, Huh-7; summary of the method: as §1
[21] = test system: Hepatitis C virus; experiment: Antiviral activity against Hepatitis C virus genotype 1b Con 1 infected in human HuH7 cells at 5 nM after 72 hrs by luciferase assay in presence of 10 uM clemizole; format: functional, Hepacivirus hominis, Huh-7; summary of the method: as §1
[22] = test system: Hepatitis C virus; experiment: Antiviral activity against Hepatitis C virus genotype 1b Con 1 infected in human HuH7 cells at 20 nM after 72 hrs by luciferase assay in presence of 5 uM clemizole; format: functional, Hepacivirus hominis, Huh-7; summary of the method: as §1
[23] = test system: Hepatitis C virus; experiment: Antiviral activity against Hepatitis C virus genotype 1b harboring A156T NS3/4A mutation transfected in human HuH7 cells after 72 hrs by luciferase assay; format: functional, cell-based, Hepacivirus hominis; settings: Huh-7, 72 h; summary of the method: as §3
[24] = test system: Hepatitis C virus; experiment: Antiviral activity against Hepatitis C virus genotype 1b harboring Q26R mutation transfected in human HuH7 cells after 72 hrs by luciferase assay; format: functional, cell-based, Hepacivirus hominis; settings: Huh-7, 72 h; summary of the method: as §3
[25] = test system: Hepatitis C virus; experiment: Antiviral activity against Hepatitis C virus genotype 1b Con 1 infected in human HuH7 cells at 20 nM after 72 hrs by luciferase assay in presence of 30 nM sofobuvir; format: functional, Hepacivirus hominis, Huh-7; summary of the method: as §1
[26] = test system: Hepatitis C virus; experiment: Antiviral activity against Hepatitis C virus genotype 1b Con 1 infected in human HuH7 cells at 40 nM after 72 hrs by luciferase assay in presence of 240 nM sofobuvir; format: functional, Hepacivirus hominis, Huh-7; summary of the method: as §1
[27] = test system: Hepatitis C virus; experiment: Antiviral activity against Hepatitis C virus genotype 1b Con 1 infected in human HuH7 cells at 5 nM after 72 hrs by luciferase assay in presence of 12.5 uM clemizole; format: functional, Hepacivirus hominis, Huh-7; summary of the method: as §1
[28] = test system: Hepatitis C virus; experiment: Antiviral activity against Hepatitis C virus genotype 1b Con 1 infected in human HuH7 cells at 2.5 nM after 72 hrs by luciferase assay in presence of 15 uM clemizole; format: functional, Hepacivirus hominis, Huh-7; summary of the method: as §2
[29] = test system: Hepatitis C virus; experiment: Antiviral activity against Hepatitis C virus genotype 1b Con 1 infected in human HuH7 cells at 10 nM after 72 hrs by luciferase assay in presence of 0.02 nM daclatasvir; format: functional, Hepacivirus hominis, Huh-7; summary of the method: as §2

Compound `O=C(c1nc2scc(C3CC3)n2c1Cl)N1CCN(C2CCCC2)C(=O)C1` has a CI [1] of 0.66, a CI [2] of 1.22 and a CI [3] of 0.64. The CI [4] was 0.94, the CI [5] was 0.53 and the CI [6] was 0.69. The CI [7] was 1.17, the CI [8] was 0.58 and the CI [9] was 0.69. The CI [10] was 0.76, the EC50 [11] was 15 nM and the CI [12] was 1.09. For the same compound, the CI [13] was 0.54, the CI [14] was 0.89 and the CI [15] was 0.77. For the same compound, the CC50 [16] was over 10000 nM, the CI [17] was 0.42 and the CI [18] was 0.63. For the same compound, the CI [19] was 1.21, the CI [20] was 0.64 and the CI [21] was 0.75. The CI [22] was 0.94, the EC50 [23] was 4 nM and the EC50 [24] was 350 nM. It also gave a CI [25] of 0.83, a CI [26] of 0.41 and a CI [27] of 0.71. The CI [28] was 1.17 and the CI [29] was 1.14.
